Assay results published in paper PMC6402190 (Clinical and Translational Science, 2017).
“Also recorded” adds a separate entry of the source. Where two headings read alike, the source gives them in different places.

Legend:
[1] = format: in vivo, human (healthy women)
[2] = Safety: treatment emergent adverse events, laboratory, vital signs, ECG; format: in vivo, human (healthy women); settings: for Dose-dependent AEs or clinically significant findings in safety laboratory values, vital signs, ECG parameters: any of the dose groups
How it was run: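 Subjects were healthy women, aged 18–45 years, with BMI 18.0–28.0 kg/m². Part A gave single escalating i.v. doses (6 active, 2 placebo per cohort). Part B gave 240 mg i.v. on day 1 and once daily on days 8–14 (8 active, 4 placebo). AEs were categorized by nature, frequency, duration, severity, investigator-assessed causality and dose-dependence. Clinical laboratory, blood pressure, heart rate and 12-lead/Holter ECG were also recorded. Summaries are descriptive.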

[3] = Local tolerability: VAS assessment of pain at infusion site; format: in vivo, human (healthy women)
How it was run: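 Healthy women, aged 18–45 years, received single i.v. doses of HPβCD-formulated test compound (60-min infusion in 0.9% saline) or placebo. Pain was self-rated on a 100-mm line (0 = no pain, 100 = unbearable). Read-outs were maximum increase from baseline and area under the VAS-time curve.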

[4] = Local tolerability: Visual Infusion Phlebitis; format: in vivo, human (healthy women)
How it was run: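 The investigator scored the infusion site on the Visual Infusion Phlebitis scale, from 0 (no signs) to 5 (advanced thrombophlebitis). Subjects were healthy women given a single i.v. infusion of test compound or placebo. Scoring was done on day 1 predose after catheter placement, at 0.5, 1, 2, 3, 4, 6, 8, 12, 24, 48 and 72 h postdose, and at the post-trial exam.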

[5] = Local tolerability: ultrasound of the arm veins; format: in vivo, human (healthy women)
How it was run: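 Arm veins were examined by ultrasound in healthy women. In the multiple-dose phase of part B, subjects had once-daily 30-min i.v. infusions of 240 mg test compound or placebo on days 8–14. Scans were done at readmission on day 7 and predose on days 9–14. After the day-14 dose they were repeated at 24, 48 and 72 h and at the final exam.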

[6] = part A, single 120 mg i.v., 30-min infusion, N=6, mean ± SD
[7] = part A, single 240 mg i.v., 30-min infusion, N=6, mean ± SD
[8] = part A, single 480 mg i.v., 60-min infusion, N=6, mean ± SD
[9] = part A, single 720 mg i.v., 60-min infusion, N=6, mean ± SD
[10] = part A, single 960 mg i.v., 60-min infusion, N=6, mean ± SD
[11] = part B, single 240 mg i.v. day 1, 30-min infusion, N=8, mean ± SD
[12] = part A, letermovir total (N=30)
[13] = part B, multiple-dose letermovir
[14] = part A, single dose 120 mg (N=6)
[15] = part A, single dose 120 mg (N=6), listed as letermovir
[16] = part A, single dose 240 mg (N=6)
[17] = part A, single dose 480 mg (N=6)
[18] = part A, single dose 720 mg (N=6)
[19] = part A, single dose 960 mg (N=6)
[20] = part A, single dose, letermovir total (N=30)
[21] = part B, multiple dose 240 mg (No. 5)
[22] = part B, multiple dose 240 mg (No. 6)
[23] = part B, single dose 240 mg (N=8)

## COc1cccc(N2CCN(C3=Nc4c(F)cccc4[C@H](CC(=O)O)N3c3cc(C(F)(F)F)ccc3OC)CC2)c1 [Letermovir]
[1]; female, human, plasma, intravenous, 240 mg, AUC0–∞ after a single dose, part B, 240 mg single dose
  AUC(0-inf): 27500 ng·h/mL
[1]; female, human, plasma, intravenous, 240 mg, AUCτ,ss, part B, 240 mg q.d., steady state
  AUC: 33600 ng·h/mL
[1]; female, human, plasma, iv, 120 mg
  Tmax: 0.5 h
[1]; female, human, plasma, iv, 240 mg
  Tmax: 0.5 h
[1]; female, human, plasma, iv, 480 mg
  Tmax: 1 h
[1]; female, human, plasma, iv, 720 mg
  Tmax: 1 h
[1]; female, human, plasma, iv, 960 mg
  Tmax: 1 h
[1]; [6]
  AUC0–last/D: 0.11 ± 0.03 µg·h/mL/mg
  AUC0–∞/D: 0.11 ± 0.03 µg·h/mL/mg
  Cmax/D: 0.06 ± 0.01 µg/mL/mg
[1]; [7]
  AUC0–last/D: 0.14 ± 0.04 µg·h/mL/mg
  AUC0–∞/D: 0.14 ± 0.04 µg·h/mL/mg
  Cmax/D: 0.07 ± 0.01 µg/mL/mg
[1]; [8]
  AUC0–last/D: 0.22 ± 0.04 µg·h/mL/mg
  AUC0–∞/D: 0.22 ± 0.04 µg·h/mL/mg
  Cmax/D: 0.06 ± 0.01 µg/mL/mg
[1]; [9]
  AUC0–last/D: 0.23 ± 0.03 µg·h/mL/mg
  AUC0–∞/D: 0.23 ± 0.03 µg·h/mL/mg
  Cmax/D: 0.05 ± 0.00 µg/mL/mg
[1]; [10]
  AUC0–last/D: 0.26 ± 0.06 µg·h/mL/mg
  AUC0–∞/D: 0.26 ± 0.06 µg·h/mL/mg
  Cmax/D: 0.06 ± 0.01 µg/mL/mg
[1]; part B, 240 mg q.d. i.v. day 14, 30-min infusion, N=5, median (minimum-maximum)
  Tmax: 0.50 (0.50–0.50) h
[1]; part B, 240 mg q.d. i.v. day 14, N=5, mean ± SD
  C0h (pre-dose analyte concentration): 193.2 ± 86.23 ng/mL
[1]; [11]
  AUC0–last/D: 0.12 ± 0.02 µg·h/mL/mg
  AUC0–∞/D: 0.13 ± 0.02 µg·h/mL/mg
  Cmax/D: 0.06 ± 0.01 µg/mL/mg
[1]; part B, single 240 mg i.v. day 1, 30-min infusion, N=8, median (minimum-maximum)
  Tmax: 0.50 (0.50–0.50) h
[1]; single i.v. doses 120–960 mg
  Dose proportionality of Cmax: dose‐proportional increase; also recorded: approximately proportionally to the dose
  Dose proportionality of total exposure AUC0–∞ (AUC0–last): slightly more‐than‐dose‐proportional increase; also recorded: more than dose proportional
  Increase in exposure on dose-doubling: threefold
[2]
  Dose-dependent AEs or clinically significant findings in safety laboratory values, vital signs, ECG parameters: No clinically significant findings
[2]; listed as letermovir
  Dose-dependent AEs or clinically significant findings in safety laboratory values, vital signs, ECG parameters: No dose‐dependent AEs or clinically significant findings
[2]; part A
  Subjects with mild or moderate TEAEs: 17 subjects
[2]; [12]
  TEAE Vessel puncture site hematoma: 2 No. of subjects
  TEAE Vessel puncture site pain: 4 No. of subjects
  TEAE Vessel puncture site reaction: 2 No. of subjects
[2]; part A, single-dose letermovir
  Treatment-related AE headache: 2 subjects
  Treatment-related AE nausea: 2 subjects
  Treatment-related AE vomiting: 2 subjects
[2]; part A, single-dose letermovir (18/30)
  Subjects reporting TEAEs: 60%
[2]; part A, single-dose letermovir (eight subjects)
  Subjects reporting AEs possibly or probably related to treatment: 26.7%
[2]; part B
  Subjects with mild or moderate TEAEs: 6 subjects
[2]; part B, letermovir (6/8)
  Subjects reporting TEAEs: 75%
[2]; [13]
  Subjects with treatment-related AEs: five
  Treatment-related AE dizziness: 2 subjects
  Treatment-related AE headache: 2 subjects
[2]; single doses up to 960 mg and multiple once-daily 240 mg i.v.
  General tolerability: generally safe and well tolerated
[2]; throughout the study
  Discontinuations due to AEs: no discontinuations due to AEs
[3]; [14]
  AUC (increase from baseline) of VAS-time curve, Mean (SD): 2.74 (6.55) h*mm VAS
  AUC (increase from baseline) of VAS-time curve, Median: 0.00 h*mm VAS
  AUC (increase from baseline) of VAS-time curve, Range: 0.00–16.10 h*mm VAS
  VAS maximum increase from baseline, Mean (SD): 1.17 (2.40) mm VAS
  VAS maximum increase from baseline, Median: 0.00 mm VAS
  VAS maximum increase from baseline, Range: 0.00–6.00 mm VAS
[3]; [15]
  AUC (increase from baseline) of VAS-time curve, Mean (SD): 2.74 h*mm VAS
  VAS maximum increase from baseline, Mean (SD): 1.17 mm VAS
[3]; [16]
  AUC (increase from baseline) of VAS-time curve, Mean (SD): 0.83 (0.61) h*mm VAS
  AUC (increase from baseline) of VAS-time curve, Median: 0.83 h*mm VAS
  AUC (increase from baseline) of VAS-time curve, Range: 0.00–1.67 h*mm VAS
  VAS maximum increase from baseline, Mean (SD): 1.17 (0.75) mm VAS
  VAS maximum increase from baseline, Median: 1.00 mm VAS
  VAS maximum increase from baseline, Range: 0.00–2.00 mm VAS
[3]; [17]
  AUC (increase from baseline) of VAS-time curve, Mean (SD): 0.24 (0.42) h*mm VAS
  AUC (increase from baseline) of VAS-time curve, Median: 0.00 h*mm VAS
  AUC (increase from baseline) of VAS-time curve, Range: 0.00–1.02 h*mm VAS
  VAS maximum increase from baseline, Mean (SD): 0.5 (0.84) mm VAS
  VAS maximum increase from baseline, Median: 0.00 mm VAS
  VAS maximum increase from baseline, Range: 0.00–2.00 mm VAS
[3]; [18]
  AUC (increase from baseline) of VAS-time curve, Mean (SD): 0.39 (0.95) h*mm VAS
  AUC (increase from baseline) of VAS-time curve, Median: 0.00 h*mm VAS
  AUC (increase from baseline) of VAS-time curve, Range: 0.00–2.33 h*mm VAS
  VAS maximum increase from baseline, Mean (SD): 0.17 (0.41) mm VAS
  VAS maximum increase from baseline, Median: 0.00 mm VAS
  VAS maximum increase from baseline, Range: 0.00–1.00 mm VAS
[3]; part A, single dose 720 mg (N=6), listed as letermovir
  VAS maximum increase from baseline, Mean (SD): 0.17 mm VAS
[3]; [19]
  AUC (increase from baseline) of VAS-time curve, Mean (SD): 0.26 (0.64) h*mm VAS
  AUC (increase from baseline) of VAS-time curve, Median: 0.00 h*mm VAS
  AUC (increase from baseline) of VAS-time curve, Range: 0.00–1.57 h*mm VAS
  VAS maximum increase from baseline, Mean (SD): 0.67 (1.63) mm VAS
  VAS maximum increase from baseline, Median: 0.00 mm VAS
  VAS maximum increase from baseline, Range: 0.00–4.00 mm VAS
[3]; [20]
  AUC (increase from baseline) of VAS-time curve, Mean (SD): 0.89 (2.94) h*mm VAS
  AUC (increase from baseline) of VAS-time curve, Median: 0.00 h*mm VAS
  AUC (increase from baseline) of VAS-time curve, Range: 0.00–16.10 h*mm VAS
  VAS maximum increase from baseline, Mean (SD): 0.73 (1.36) mm VAS
  VAS maximum increase from baseline, Median: 0.00 mm VAS
  VAS maximum increase from baseline, Range: 0.00–6.00 mm VAS
[3]; part A, single dose, letermovir total (N=30), listed as letermovir
  VAS maximum increase from baseline, Mean (SD): 0.73 mm VAS
[3]; [21]
  AUC (increase from baseline) of VAS-time curve, Mean (SD): 24.58 (30.23) h*mm VAS
  AUC (increase from baseline) of VAS-time curve, Median: 23.95 h*mm VAS
  AUC (increase from baseline) of VAS-time curve, Range: 0.00–74.33 h*mm VAS
[3]; [22]
  VAS maximum increase from baseline, Mean (SD): 0.83 (0.41) mm VAS
  VAS maximum increase from baseline, Median: 1.00 mm VAS
  VAS maximum increase from baseline, Range: 0.00–1.00 mm VAS
[3]; part B, multiple dose 240 mg (No. 6), listed as letermovir
  VAS maximum increase from baseline, Mean (SD): 0.83 mm VAS
[3]; [23]
  AUC (increase from baseline) of VAS-time curve, Mean (SD): 0.00 h*mm VAS
  AUC (increase from baseline) of VAS-time curve, Median: 0.00 h*mm VAS
  AUC (increase from baseline) of VAS-time curve, Range: 0.00 h*mm VAS
  VAS maximum increase from baseline, Mean (SD): 0.00 mm VAS
  VAS maximum increase from baseline, Median: 0.00 mm VAS
  VAS maximum increase from baseline, Range: 0.00 mm VAS
[4]; part A, one subject of 120 mg group, 4 h postinfusion, scale 0–5
  VIP score: 2
[4]; part A, one subject treated with 240 mg, 24 h postinfusion, scale 0–5
  VIP score: 1
[4]; part A, same subject of 120 mg group, 72 h postinfusion, scale 0–5
  VIP score: 1
[4]; part B, one letermovir-treated subject, predose day 14 until 72 h postdose
  VIP score: 1
[4]; part B, throughout the study, all participants except one
  VIP score: 0
[5]; part A, one subject in letermovir-treated group, at follow-up
  Ultrasound finding in infusion site arm: NCS abnormal finding
[5]; part B
  Ultrasound finding in infusion site arm: no abnormal findings
